Columns and labels:
Type in all cases: cell-based
[1] = target: T1, human Nod1 (Homo sapiens, UniProt Q9Y239); assay: NF-κB induction in HEK-Blue cells; settings: for Nod1-agonistic activity (in words): primary screen, NF-κB induction
T1 sequence (Q9Y239 1-953): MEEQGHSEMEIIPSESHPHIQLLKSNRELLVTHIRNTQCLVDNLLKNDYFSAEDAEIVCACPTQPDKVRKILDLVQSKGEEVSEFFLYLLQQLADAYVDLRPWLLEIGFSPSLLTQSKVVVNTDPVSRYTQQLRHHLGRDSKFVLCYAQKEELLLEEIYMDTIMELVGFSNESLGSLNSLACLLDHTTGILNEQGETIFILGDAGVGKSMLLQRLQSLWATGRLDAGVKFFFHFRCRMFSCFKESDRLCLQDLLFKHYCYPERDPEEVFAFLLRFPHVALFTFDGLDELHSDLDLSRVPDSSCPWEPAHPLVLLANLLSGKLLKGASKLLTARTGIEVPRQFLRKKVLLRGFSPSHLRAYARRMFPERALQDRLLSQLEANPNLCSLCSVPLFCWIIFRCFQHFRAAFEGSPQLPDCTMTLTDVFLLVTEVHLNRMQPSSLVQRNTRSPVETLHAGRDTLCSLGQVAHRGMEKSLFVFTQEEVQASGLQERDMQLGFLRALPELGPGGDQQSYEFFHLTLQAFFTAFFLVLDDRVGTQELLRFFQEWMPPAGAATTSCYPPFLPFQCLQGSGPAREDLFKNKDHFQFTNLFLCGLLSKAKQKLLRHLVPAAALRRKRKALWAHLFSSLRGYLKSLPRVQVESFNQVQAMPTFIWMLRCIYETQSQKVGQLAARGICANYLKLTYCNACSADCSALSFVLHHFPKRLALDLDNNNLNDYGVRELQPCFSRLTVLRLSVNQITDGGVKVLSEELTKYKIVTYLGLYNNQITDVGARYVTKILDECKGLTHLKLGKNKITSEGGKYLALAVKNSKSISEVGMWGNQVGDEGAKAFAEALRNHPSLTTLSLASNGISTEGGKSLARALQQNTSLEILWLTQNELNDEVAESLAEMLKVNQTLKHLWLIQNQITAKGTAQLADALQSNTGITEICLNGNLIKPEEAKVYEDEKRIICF
How it was run: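 HEK-Blue cells stably express secreted alkaline phosphatase (sAP) under NF-κB/AP-1 promoters. Cells were grown to confluency, then exposed to graded concentrations of test compound. Extracellular sAP in the supernatant, taken as proportional to Nod1-mediated NF-κB induction, was measured spectrophotometrically at 620 nm with an alkaline phosphatase-specific chromogen in the detection medium.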

[2] = tested on: p38 MAPK in the granulocytic population in whole human blood; assay: Phosflow flow cytometric assay for p38MAPK in whole human blood; settings: ex vivo whole human blood, granulocytes, 15 minutes at 37°C, flow cytometry
How it was run: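 Heparinised fresh whole human blood was exposed to graded concentrations of test compound in saline for 15 min at 37°C. One-step erythrocyte lysis and leukocyte fixation, wash (500 g, 8 min), permeabilisation in ice-cold methanol for 30 min, two PBS washes. Staining for 60 min with PE-anti-phospho-p38 (pT180/pY182) mAb or matched PE mouse IgG1κ isotype control. Single-colour PE flow cytometry, 20,000 gated events.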

[3] = tested on: CD11b in the granulocytic population in whole human blood; assay: CD11b flow cytometric assay in whole human blood; settings: ex vivo whole human blood, granulocytes, 1 hour at 37°C, flow cytometry
How it was run: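 Fresh anticoagulated whole human blood was incubated with graded dilutions of test compound for 1 h at 37°C, with saline negative controls. Samples were chilled on ice for 15 min, then stained with anti-CD11b/Mac-1 antibody for 30 min on ice so that only surface CD11b was labelled. Erythrocytes were lysed and leukocytes fixed in one step in pre-warmed lyse/fix buffer, then washed twice (200 g, 5 min). Single-colour PE flow cytometry, 20,000 gated events.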

[4] = tested on: Human PBMCs; assay: Transcriptomal profiling; settings: 20 μg/mL
How it was run: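 PBMCs from fresh heparinised human blood were stimulated with test compound at 20 μg/mL for 2 h; total RNA was extracted from treated and negative-control samples. 4 μg RNA per sample was hybridised to U133 plus 2.0 arrays. Chips passed QC (5′/3′ ratio < 3.0), were scaled to target intensity 500 and normalised, with absent-call genes filtered. Differential expression was defined as ≥2-fold change versus negative control.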

CCCCCCCCCCCC(=O)N[C@H](CCC(=O)N[C@H](CCCCN)C(=O)O)C(=O)O [Compound 73, (R)-6-Amino-2-((R)-4-carboxy-4-dodecanamidobutanamido) hexanoic acid]
Nod1-agonistic activity (in words) [1]: bereft of any activity

N[C@H](CCC(=O)N[C@H](CCC[C@H](N)C(=O)O)C(=O)O)C(=O)O [γ-glutamyl-meso-diaminopimelic acid, reference compound]
Nod1-agonistic activity (in words) [1]: inactive | p38 MAPK upregulation (in words) [2]: inactive | CD11b upregulation (in words) [3]: inactive

CCCCCCCCCCCCN(CCCCCCCCCCCC)[C@H](CCC(=O)NC(CCCC(N)C(=O)O)C(=O)O)C(=O)O (stereo partly drawn) [Compound 27, 2-Amino-6-((R)-4-carboxy-4-(didodecylamino)butanamido) heptanedioic acid]
p38 MAPK upregulation (in words) [2]: more potent than 16 | CD11b upregulation (in words) [3]: more potent than 16 | pathway analysis of induced gene transcripts (in words) ([4]; IPA pathway analysis): activation of pathways involving signaling mediated by Triggering Receptor Expressed on Myeloid Cells 1 | Fold change IL1B (interleukin 1, beta), up ([4]; probe set 39402_at, two hours, up): 4.45 fold | Fold change IL1RN (interleukin 1 receptor antagonist), up ([4]; probe set 212659_s_at, two hours, up): 8.19 fold | Fold change IL1RN (interleukin 1 receptor antagonist), up ([4]; probe set 216243_s_at, two hours, up): 7.54 fold | Fold change IL1RN (interleukin 1 receptor antagonist), up ([4]; probe set 216244_at, two hours, up): 8.27 fold

CCCCCCCCCCCC(=O)N[C@H](CCC(=O)NC(CCCC(N)C(=O)O)C(=O)O)C(=O)O (stereo partly drawn) [Compound 16, 2-Amino-6-((R)-4-carboxy-4-dodecanamidobutanamido) heptanedioic acid]
EC50 [1]: ~0.03 nM | p38 MAPK upregulation (in words) [2]: upregulated in a dose-dependent manner | CD11b upregulation (in words) [3]: upregulated in a dose-dependent manner

CCCCCCCCCCCC(=O)N[C@H](CCC(=O)NCCCCCN)C(=O)O [Compound 69, (R)-5-((5-Aminopentyl)amino)-2-dodecanamido-5-oxopentanoic acid]
Nod1-agonistic activity (in words) [1]: abrogation of activity

CCCCCCCCCCCC(=O)N[C@H](CCC(=O)NC(CCCCC(=O)O)C(=O)O)C(=O)O (stereo partly drawn) [Compound 67, 2-((R)-4-carboxy-4-dodecanamidobutanamido)heptanedioic acid]
Nod1-agonistic activity (in words) [1]: abrogation of activity
